From ChEMBL document CHEMBL1153030, “Synthesis, structural characterisation and biological evaluation of fluorinated analogues of resveratrol” (Bioorg Med Chem, 2009) come the findings set out here.

The test system of one data set is NCI-H460. The data set is described as follows: Antiproliferative activity against human NCI-H460 cells assessed as cell growth at 100 uM after 48 hrs by alamar blue assay. It counts as functional. Conditions: NCI-H460, 48 h, read-out: Activity. The essentials: (§1)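 DTP three cell line one-dose prescreen: MCF7 (breast), NCI-H460 (lung), SF-268 (CNS). Cells inoculated and preincubated in microtiter plate, then single concentration of test agent added, 48 h incubation. Alamar blue endpoint. Growth expressed as percent of untreated control cells.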
(Alamar Blue is a resazurin reagent that responds to reducing activity.)

For another data set, the system named is SF-268. The data set is described as follows: Antiproliferative activity against human SF268 cells assessed as cell growth at 100 uM after 48 hrs by alamar blue assay. The class given is functional. The following applies: SF-268, 48 h, read-out: Activity. The essentials: as §1
A further data set deals with MCF7. The data set is described as follows: Antiproliferative activity against human MCF7 cells assessed as cell growth at 100 uM after 48 hrs by alamar blue assay. The class given is functional. The following applies: MCF7, 48 h, read-out: Activity. A digest of the protocol: as §1
Data set [1] is described as follows: Antiproliferative activity against P-gp expressing human DLKP-A cells assessed as cell proliferation at 10 uM after 5 days by acid phosphatase assay. The class given is functional. Conditions: for growth at 10 µM: Homo sapiens, DLKP-A, 120 h, read-out: Activity. A digest of the protocol: (§2)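 Cell lines DLKP, DLKP-A and HT-144, seeded at 1 × 10³ cells/well (DLKP and DLKP-A) or 3 × 10³ cells/well (HT-144, higher density needed for cell-contact-dependent growth). 5 day drug exposure. Compounds tested alone and in combination with the P-gp/MRP1 substrate epirubicin. Read-out is cell proliferation (%) relative to untreated control.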

Data set [2] in a line: Solubility in DMSO-containing medium. It counts as physicochemical. A digest of the protocol: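 Compounds were solubilised in a minimum amount of DMSO, then solubility was tested in culture media. A minimum concentration of 0.5 mg/ml in media was required before biological evaluation.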
Data set [3] can be described thus: Antiproliferative activity against MRP1-expressing human DLKP cells assessed as cell proliferation at 10 uM after 5 days by acid phosphatase assay. Conditions: 120 h, read-out: Activity. It counts as functional. The essentials:
as §2

Data set [4] can be described thus: Antiproliferative activity against MRP1-expressing human DLKP cells after 5 days by acid phosphatase assay. The class given is functional, cell-based. The following applies: 120 h. The essentials: as §2
Data set [5] is described as follows: Solubility of the compound in cell media. Conditions: cell culture media.
A short description of data set [6]: Antiproliferative activity against P-gp expressing human DLKP-A cells after 5 days by acid phosphatase assay. Conditions: 120 h. It counts as functional, cell-based. The essentials: as §2
For data set [7], the system named is HT-144. As to the kind of experiment: Antiproliferative activity against human HT144 cells after 5 days by acid phosphatase assay. Conditions: HT-144, 120 h. The class given is functional, cell-based. A digest of the protocol:
as §2

A short description of data set [8]: Antiproliferative activity against MRP1-expressing human DLKP cells assessed as cell proliferation at 5 uM after 5 days by acid phosphatase assay. It counts as functional. The following applies: 120 h, read-out: Activity. A digest of the protocol:
as §2

Data set [9] relates to HT-144. The data set is described as follows: Antiproliferative activity against human HT144 cells assessed as cell proliferation at 20 uM after 5 days by acid phosphatase assay. It counts as functional. The following applies: HT-144, 120 h, read-out: Activity. A digest of the protocol:
as §2

Data set [10] in a line: Antiproliferative activity against P-gp expressing human DLKP-A cells assessed as cell proliferation at 5 uM after 5 days by acid phosphatase assay. It counts as functional. Conditions: 120 h, read-out: Activity. A digest of the protocol:
as §2

Data set [11] is described as follows: Aqueous solubility of the compound. It counts as physicochemical. Conditions: buffer.
In the next data set the test system is HL-60(TB). The data set is described as follows: Anticancer activity against human HL-60(TB) cells. It counts as functional, cell-based. A digest of the protocol: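 Tested in the DTP 60 human tumour cell line panel, which covers leukaemia, lung, colon, CNS, melanoma, ovarian, renal, prostate and breast lines. GI50, IC50, LC50 and TGI were calculated for each cell line.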

The test system of the next data set is DU-145. As to the kind of experiment: Anticancer activity against human DU145 cells. It counts as functional, cell-based. The essentials:
(§3)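 NCI 60 human tumour cell line panel; GI50, IC50, LC50 and TGI values calculated for each cell line.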

In a further data set the test system is HT-29. The data set is described as follows: Anticancer activity against human HT-29 cells. It counts as functional, cell-based. The essentials: as §3
Another data set concerns T47D. The data set is described as follows: Anticancer activity against human T47D cells. It counts as functional, cell-based. The essentials: as §3
For the next data set, the system named is RXF 393. The data set is described as follows: Anticancer activity against human RXF393 cells. It counts as functional, cell-based. A digest of the protocol:
as §3

The next data set relates to EKVX. The data set is described as follows: Anticancer activity against human EKVX cells. The class given is functional, cell-based. A digest of the protocol:
as §3

Another data set deals with SNB-75. As to the kind of experiment: Anticancer activity against human SNB75 cells. It counts as functional, cell-based. A digest of the protocol:
as §3

Another data set has as its system SK-OV-3. The data set is described as follows: Anticancer activity against human SKOV3 cells. The class given is functional, cell-based. A digest of the protocol: as §3
Another data set has as its system SK-MEL-28. As to the kind of experiment: Anticancer activity against human SK-MEL-28 cells. The class given is functional, cell-based. The essentials:
as §3

Data set [12] in a line: Antiproliferative activity against MRP1-expressing human DLKP cells assessed as cell proliferation at 0.01 uM after 5 days by acid phosphatase assay. The class given is functional. Conditions: 120 h, read-out: Activity. A digest of the protocol:
as §2

Data set [13] concerns HT-144. As to the kind of experiment: Antiproliferative activity against human HT144 cells assessed as cell proliferation at 0.005 uM after 5 days by acid phosphatase assay. It counts as functional. The following applies: HT-144, 120 h, read-out: Activity. The essentials:
as §2

Data set [14] is described as follows: Antiproliferative activity against P-gp expressing human DLKP-A cells assessed as cell proliferation at 1.5 uM after 5 days by acid phosphatase assay. Conditions: 120 h, read-out: Activity. The class given is functional. The essentials: as §2

Regarding `COc1ccc(/C=C/c2cc(F)cc(F)c2)cc1`, the figures for the growth at 100 µM in the data set with NCI-H460, with SF-268 and with MCF7 were 105%, 111% and 84%, respectively.

`COc1cc(/C=C/c2ccc(F)cc2)cc(OC)c1`: the results for the growth at 100 µM with NCI-H460, in the data set with SF-268 and in the data set with MCF7 were 60%, 105% and 67%, respectively.

In the case of `Fc1ccc(/C=C/c2cc(F)cc(F)c2)cc1`, the growth at 100 µM was found to be 101% in the data set on NCI-H460, 111% in the data set on SF-268 and 82% in the data set with MCF7.

In general, IC50 refers to the concentration that gives 50% inhibition. A higher IC50 goes with lower potency. On to `CC(=O)Nc1ccc(/C=C/c2cc(F)cc(F)c2)cc1`, for which the growth at 10 µM in data set [1] was found to be 78%; in [3] it was 75%. The solubility entry in data set [2] and in [5] was “Soluble” in each case. In addition, the IC50 in data set [4] came to 39 µM.

Take `CC(=O)Nc1cc(/C=C/c2ccc(F)cc2)cc(NC(C)=O)c1`: the growth at 10 µM in data set [1] was found to be 96%; in [3], 94%. Also, the solubility entry in [2] and in [5] was “Soluble” in each case. Besides, the IC50 in data set [6] was more than 50 µM; in data set [4], 50 µM.

Consider `Nc1cc(N)cc(/C=C/c2ccc(F)cc2)c1`, for which the growth at 10 µM in [1] worked out at 98%; in [3], 87%. Moreover, the solubility result in [2] and in [5] was “Soluble” throughout. Also, the half-inhibitory concentration (IC50) in data set [6] and in data set [4] was more than 50 µM each time.

As for `CC(=O)Oc1cc(/C=C/c2ccc(F)cc2)cc(OC(C)=O)c1`, the concentration for half-maximal inhibition (IC50) with HT-144 [7] is 56 µM; in data set [6] it was 19 µM; in data set [4], 25 µM. The growth at 5 µM in [8] amounted to 100%; in [10] it was 89%. For the same compound, the solubility entry in [2] and in [5] was “Soluble” throughout. The growth at 20 µM in the data set on HT-144 [9] came to 100%.

`NCC(=O)Nc1ccc(/C=C/c2cc(F)cc(F)c2)cc1.O=C(O)C(F)(F)F`: the solubility entry in data set [2] and in [11] was “Soluble” each time.

Regarding `O=C(Nc1cc(/C=C/c2ccc(F)cc2)cc(NC(=O)C(F)(F)F)c1)C(F)(F)F`, the values for the growth at 10 µM in data set [1] and in data set [3] were 84% and 95%, respectively. Further, the solubility entry in data set [2] and in [5] was “Soluble” each time. Moreover, the IC50 in data set [6] is 20 µM; in [4], 28 µM.

Take `Oc1ccc(/C=C/c2cc(F)cc(F)c2)cc1`: the concentration for half-maximal inhibition (IC50) in the data set with HT-144 [7] turned out to be 59 µM; in data set [6], 14 µM; in data set [4], 6 µM. Moreover, the growth at 5 µM in data set [8] stood at 74%; in [10], 85%. Further, the solubility result in data set [2] and in data set [5] was “Soluble” each time. Further, the growth at 20 µM in the data set with HT-144 [9] is 105%.

For the compound `CC(=O)Oc1cc(O)cc(/C=C/c2ccc(F)cc2)c1`, the half-inhibitory concentration (IC50) stood at 54 µM with HT-144 [7], 21 µM in data set [6] and 21 µM in [4]. Also, the growth at 5 µM in data set [8] was found to be 98%; in data set [10], 90%. For the same compound, the solubility result in data set [2] and in data set [5] was “Soluble” in each case. In addition, in the data set with HT-144 [9], the growth at 20 µM was 110%.

Usually GI50 stands for the concentration giving 50% growth inhibition. A higher GI50 goes with less potent growth inhibition. Take `CC(=O)Oc1ccc(/C=C/c2cc(F)cc(F)c2)cc1`: the IC50 is 36 µM in the data set with HT-144 [7]; 54.6 µM in the data set on HL-60(TB); 100 µM with DU-145; 73.7 µM in the data set with HT-29; 79.8 µM with T47D; 75.9 µM in the data set on RXF 393. The concentration for half-maximal inhibition (IC50) in the data set on EKVX worked out at 78.7 µM; in the data set with SNB-75, 60.3 µM; with SK-OV-3 it was 83.1 µM; in data set [6], 10 µM; in the data set with SK-MEL-28, 70.1 µM; in [4] it was 7 µM. The 50% growth inhibitory concentration (GI50) is 117 µM in the data set with HL-60(TB); 128 µM in the data set with DU-145; 80.6 µM with HT-29; 128 µM with T47D; 202 µM with RXF 393; 117 µM in the data set on EKVX. Further, the concentration for 50% growth inhibition (GI50) in the data set on SNB-75 was determined as 90.9 µM; with SK-OV-3 it was 96.5 µM; with SK-MEL-28, 83.1 µM. The results for the growth at 5 µM in data set [8] and in [10] were 52% and 50%, respectively. The solubility entry in [2] and in data set [5] was “Soluble” throughout. For the same compound, the figures for the growth at 100 µM in the data set on NCI-H460, in the data set on SF-268 and in the data set on MCF7 were 7%, 1% and 22%, respectively. The growth at 20 µM in the data set with HT-144 [9] stood at 85%.

As to `COc1cccc2c1C(=O)c1c(O)c3c(c(O)c1C2=O)C[C@@](O)(C(=O)CO)C[C@@H]3O[C@H]1C[C@H](N)[C@@H](O)[C@H](C)O1` [EPIRUBICIN], the growth at 0.01 µM in data set [12] amounted to 64%. Also, the growth at 0.005 µM with HT-144 [13] is 91%. Further, the growth at 1.5 µM in [14] is 66%.

As to `Oc1ccc(/C=C/c2cc(O)cc(O)c2)cc1` [RESVERATROL], the half-maximal inhibitory concentration (IC50) with HT-144 [7] is 40 µM; in data set [6], 15 µM; in data set [4], 10 µM. In addition, the Activity in data set [1] came out at 66%. For the same compound, the growth at 10 µM in data set [1] came to 67%; in [3], 38%. The growth at 20 µM with HT-144 [9] is 100%.
